Measurements from the EternaBench riboswitch data.

Test system: MS2 coat protein
Experiment: apparent Kd, MS2 coat protein; higher = weaker binding; RNA-MaP array; FMN 200 µM where present
Method in brief: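 SNAP-549-labelled MS2 coat protein, doubled from 0.7 or 1.5 nM to 3 µM, was titrated over designs transcribed by stalled E. coli RNA polymerase on Illumina sequencing-chip clusters. Titrations were run without and then with constant ligand in 100 mM Tris-HCl pH 7.5, 80 mM KCl, 4 mM MgCl2, BSA, DTT, yeast tRNA and Tween-20. The apparent Kd is the median of filtered per-cluster fits to green signal normalised to red-channel RNA signal and control-cluster median Fmax.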

[1] = designed as: OFF switch for flavin mononucleotide, no ligand
[2] = ligand present: flavin mononucleotide, designed as: OFF switch for flavin mononucleotide
[3] = designed as: ON switch for flavin mononucleotide, no ligand
[4] = ligand present: flavin mononucleotide, designed as: ON switch for flavin mononucleotide

In the case of “CCUGCACAUGAGGAUCACCCAUGUUAGGAUAUCUCGCCGUCGGCUUGCCGACGGUAUUAGAGAAGGGACAAGGG”, the “apparent Kd” value [1] is reported as 34.7 nM and the “apparent Kd” value [2] is reported as 45.5 nM.

“AAAUUCAGAGGAUAUGCGCAUAGAUAAGACUUUUUUUCUUAACAUGAGGAUCACCCAUGUAGAAGGCUGUAAUA” was tested, and the “apparent Kd” value [1] was 18.4 nM and the “apparent Kd” value [2] was 16.7 nM.

In the case of “UUUACGUGAGGAUAUGCGAAUAGUACGUAAGUCAUACAGACGCAGAAGGCACAUGAGGAUCACCCAUGUGAACC”, the “apparent Kd” value [1] is reported as 22.7 nM and the “apparent Kd” value [2] is reported as 80.4 nM.

“AGUAUGAGAGGAUAUACUAAUAAACAUGGAAACAUGAAGGGACAUGAGGAUCACCCAUGUAGAAGGCUCGUACA” was tested, and the “apparent Kd” value [1] was 55.6 nM and the “apparent Kd” value [2] was 177 nM.

In the case of “CGCUGGUGACAGCAUCCAUCAAAACAUGAGGAUCACCCAUGUAGAAGGCUGUACGGUUACCGUACAGAGGAUAUACAAUGAUGC”, the “apparent Kd” value [1] is reported as 15.1 nM and the “apparent Kd” value [2] is reported as 28.4 nM.

“AAGAGGCUAGGAUAUACAUGAGGAUCACCCAUGUGAGGGCACGGCCGGCGCGUGGCCGGUAGAAGGAGUCAAAA” was tested, and the “apparent Kd” value [1] was 21.3 nM and the “apparent Kd” value [2] was 22.6 nM.

With “GGAGGACAUGAGGAUCACCCAUGUGGAUGAUCGCUAGGAUAUGCGUAAAGGAGGAGUGGUGCAGAAGGAGUGGGAU” the “apparent Kd” value [3] was 464 nM and the “apparent Kd” value [4] was 360 nM.

“UGGUACAUCGGAGGAUAUCAUGUAGAUACAUGAGGAUCACCCAUGUCGUACGAUAGUACGGAGAUUGAGAAGGCCGAUGUACCU” was tested, and the “apparent Kd” value [3] was 30.5 nM and the “apparent Kd” value [4] was 16.6 nM.

For “UUAUUGUGAGGAUAUCCAAUAUAUGACAUGAGGAUCACCCAUGUUUCCACUCGUACCUCCGGAGAAGGCACAUUUU”, the “apparent Kd” value [1] was 30.8 nM and the “apparent Kd” value [2] was 21.7 nM.

In the case of “GCUGCUAUCACAGGAUAUUACAUGGGAAAGAGUACAUGAGGAUCACCCAUGUAAAAGAUCAUAAAUAAGAAGGGUGAUAGCAGC”, the “apparent Kd” value [3] is reported as 150 nM and the “apparent Kd” value [4] is reported as 256 nM.

“CAGGUCUGAGGAUAUCCAUCUUCAUACAUGAGGAUCACCCAUGUUUACCUCUGGGUUUUCGGAGAAGGCAGUUUUU” was tested, and the “apparent Kd” value [1] was 354 nM and the “apparent Kd” value [2] was 397 nM.

“GCUCGAUGAGCUGACUACAUGAGGAUCACCCAUGUAGAUGGGCAGGAUAUUUACGUGCUUUAUGUAGAGAAGGGCCCAUCGAGC” was tested, and the “apparent Kd” value [3] was 324 nM and the “apparent Kd” value [4] was 114 nM.

With “UUGUUGUAUGUAGGAUAUGCAUAUUAUUAUUGUGCAGAAGGACAUGAGGAUCACCCAUGUAUAUUAUUAUUAUAUGUUAUAUAU” the “apparent Kd” value [1] was 30.6 nM and the “apparent Kd” value [2] was 37.4 nM.

In the case of “GAUCAACAUGAGGAUCACCCAUGUGAGGAUAUGUAUCAUAGAUCUUCGGAUCUAUGAUACAGAAGGCAUGUGGA”, the “apparent Kd” value [1] is reported as 204 nM and the “apparent Kd” value [2] is reported as 46.5 nM.

With “CAUAACUUUUCUCAUGUAAACAUGAGGAUCACCCAUGUAAUGAGAAGGAGGCGGCAGAGAGCAUCCUAGGAUAUCAGAAUUGUU” the “apparent Kd” value [1] was 7.02 nM and the “apparent Kd” value [2] was 6.74 nM.

With “AAAAAAAAAAACUAGGAUAUUUAACGGACAACAUGAGGAUCACCCAUGUCACAAAAAAAAAUAGUAAAGAAGGAGUAAAAAAAAAA” the “apparent Kd” value [3] was 32.7 nM and the “apparent Kd” value [4] was 31.8 nM.

For “UUAUUUAUACAAGGAUAUCAAUUAUAUACAAUUCCUACAUGAGGAUCACCCAUGUUUUAUUUUUUUGAGAAGGUGUAUUGUCUG”, the “apparent Kd” value [3] was 30.1 nM and the “apparent Kd” value [4] was 32.8 nM.

With “UAGUAGUGAGGAUAUACAUGGAUAUACAUUCAUGUGGACCUACAUGAGGAUCACCCAUGUAGAAGGCACUACUA” the “apparent Kd” value [1] was 41.9 nM and the “apparent Kd” value [2] was 91.4 nM.

With “UUUUUGUCAGGAUAUGCGUAGUAGAACAAUAGUACUACUACGUAGAAGGGACAUGAGGAUCACCCAUGUUCCUC” the “apparent Kd” value [1] was 14.4 nM and the “apparent Kd” value [2] was 20.5 nM.

For “AACUCACAUGAGGAUCACCCAUGUGAGGAUAUAUUAAUAUGUAUGUUAUUAUGUAUUGAUAGAAGGCGCGUGAU”, the “apparent Kd” value [1] was 46.3 nM and the “apparent Kd” value [2] was 49.1 nM.

“AAAAAUGGAGGAUAUACAUGAGGAUCACCCAUGUGUGGGCAUACUAUGUCGGCGUCAGGUAGAAGGCCAAAAAA” was tested, and the “apparent Kd” value [1] was 40.8 nM and the “apparent Kd” value [2] was 48.9 nM.

“UAAUAGGGAGGAUAUCCAAUAUAUGACAUGAGGAUCACCCAUGUUUCCACUCGUACCUCCGGAGAAGGCCCAUAAU” was tested, and the “apparent Kd” value [1] was 21 nM and the “apparent Kd” value [2] was 18.7 nM.

With “CUUCUGUAAGGAUAUGUAUGCUCCUGGUAUGUCGCGAGGAGACAGAAGGUACAUGAGGAUCACCCAUGUGGGCG” the “apparent Kd” value [1] was 168 nM and the “apparent Kd” value [2] was 304 nM.

“CUGUGUAAAGGAUAUACAUGAGGAUCACCCAUGUGAUGUCCAAACCUGAACGGUUCGUGUAGAAGGUUGCUCUU” was tested, and the “apparent Kd” value [1] was 20.9 nM and the “apparent Kd” value [2] was 19 nM.

In the case of “UGAUCGAGAGAUCUUAGAUUCUGGUAGGAUAUACAUAUAGUAAUAUAGACAUGAGGAUCACCCAUGUAGAAGGACUAGAGUCUA”, the “apparent Kd” value [1] is reported as 6.9 nM and the “apparent Kd” value [2] is reported as 8.65 nM.
